These results are taken from ChEMBL document CHEMBL1126288, “Pyrimido[1,6-a]benzimidazoles: a new class of DNA gyrase inhibitors” (1992).

In experiment [1] the test system is Escherichia coli. The experiment is described as follows: In vitro for antibacterial activity against Escherichia coli 1346 (Ec(A)). The experiment is classed as functional.
Experiment [2] has as its system Escherichia coli. The experiment is described as follows: In vitro for antibacterial activity against Escherichia coli 1527E (Ec(C)). The experiment is classed as functional.
In experiment [3] the test system is Escherichia coli. The experiment is described as follows: In vitro for antibacterial activity against Escherichia coli B (Ec(B)). The experiment is classed as functional.
In experiment [4] the test system is Staphylococcus haemolyticus. The experiment is described as follows: In vitro for antibacterial activity against Staphylococcus haemolyticus 75 (quinolone-resistant). The class given is functional.
In a further experiment the test system is Staphylococcus aureus. The experiment is described as follows: In vitro for antibacterial activity against Staphylococcus aureus 887. The experiment is classed as functional.
A further experiment has as its system Klebsiella oxytoca. The experiment in a line: In vitro for antibacterial activity against Klebsiella oxytoca 1082E. The class given is functional.
The next experiment concerns Micrococcus luteus. The experiment in a line: In vitro for antibacterial activity against Micrococcus luteus ATCC 8340. The experiment is classed as functional.
Another experiment has as its system Bacillus subtilis. The experiment in a line: In vitro for antibacterial activity against Bacillus subtilis ATCC 585369. The experiment is classed as functional.
Another experiment relates to Pseudomonas aeruginosa. The experiment is described as follows: In vitro for antibacterial activity against Pseudomonas aeruginosa 799/61. The class given is functional.
The subject of a further experiment is Enterobacter cloacae. The experiment in a line: In vitro for antibacterial activity against Enterobacter cloacae P99. The experiment is classed as functional.
In experiment [5] the target is DNA gyrase (Escherichia coli) (UniProt P0AES6+P0AES4). The experiment in a line: Inhibitory activity against Escherichia coli DNA gyrase (represented as MNEC). The class given is protein-complex assay. In a few lines: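 Supercoiling assay. Gyrase subunits mixed equimolar and reconstituted to A2B2 for 30 min at 25 °C. Compound 0.1–100 µg/mL, 37 °C, 30 min. Read on 0.8% agarose gel; MNEC = highest concentration leaving all DNA fully supercoiled.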

Converted amounts (≈) assume the structure as drawn.

On to `CN1CCN(c2c(F)cc3c(=O)c(C(=O)O)cn(CCF)c3c2F)CC1` [FLEROXACIN], for which the MIC (in general, the lowest concentration found to suppress growth) against Escherichia coli [1] came out at 0.12 mg/L (≈ 0.325 µM); with Escherichia coli [2] it was 0.06 mg/L (≈ 0.162 µM); with Escherichia coli [3] it was 0.06 mg/L (≈ 0.162 µM); in [4] it was 32 mg/L (≈ 86.6 µM); in the experiment with Staphylococcus aureus, 2 mg/L (≈ 5.42 µM); against Klebsiella oxytoca, 0.12 mg/L (≈ 0.325 µM). For the same compound, the MIC came to 16 mg/L (≈ 43.3 µM) in the experiment with Micrococcus luteus, 0.5 mg/L (≈ 1.35 µM) in the experiment on Bacillus subtilis, 0.5 mg/L (≈ 1.35 µM) against Pseudomonas aeruginosa and 0.12 mg/L (≈ 0.325 µM) in the experiment with Enterobacter cloacae.
Take `CN(C)n1c(=O)cc2n(C3CC3)c3cc(N4CCNCC4)c(F)cc3n2c1=O`: the MIC was 8 mg/L (≈ 20.7 µM) in the experiment with Escherichia coli [1]; 32 mg/L (≈ 82.8 µM) against Escherichia coli [2]; 1 mg/L (≈ 2.59 µM) in the experiment on Escherichia coli [3]; over 128 mg/L in experiment [4]; 16 mg/L (≈ 41.4 µM) against Staphylococcus aureus; 32 mg/L (≈ 82.8 µM) in the experiment with Klebsiella oxytoca. Further, the MIC with Micrococcus luteus was over 128 mg/L; against Bacillus subtilis, 4 mg/L (≈ 10.4 µM); in the experiment with Pseudomonas aeruginosa it was 64 mg/L (≈ 166 µM); in the experiment on Enterobacter cloacae, 32 mg/L (≈ 82.8 µM). In experiment [5], this compound showed an MNEC of 0.5 µg/mL.
On to `CCn1c2cc(N3CCN(C)CC3)c(F)cc2n2c(=O)nc(N)cc12`, for which the MIC (with Escherichia coli [1]; against Escherichia coli [2]; against Escherichia coli [3]; in experiment [4]; against Staphylococcus aureus; against Klebsiella oxytoca) was over 32 mg/L each time. The MIC in the experiment on Micrococcus luteus, in the experiment with Bacillus subtilis, against Pseudomonas aeruginosa and in the experiment on Enterobacter cloacae was over 32 mg/L each time. Further, the MNEC in [5] is over 10 µg/mL.
Take `CCn1c2cc(N3CCN(C)CC3)c(F)cc2n2c(=O)[nH]c(=O)cc12`: the MIC against Escherichia coli [1] was 16 mg/L (≈ 46.3 µM); with Escherichia coli [2], 32 mg/L (≈ 92.7 µM); in the experiment with Escherichia coli [3], 2 mg/L (≈ 5.79 µM); in the experiment with Staphylococcus aureus it was over 32 mg/L; with Klebsiella oxytoca it was over 32 mg/L; against Micrococcus luteus, over 32 mg/L. Besides, the values for the MIC in the experiment with Bacillus subtilis, in the experiment on Pseudomonas aeruginosa and in the experiment on Enterobacter cloacae were 16 mg/L (≈ 46.3 µM), over 32 mg/L and 16 mg/L (≈ 46.3 µM), respectively. The MNEC in [5] is 2 µg/mL.
Regarding `O=c1cc2n(C3CC3)c3cc(N4CCNCC4)c(F)cc3n2c(=O)n1O`, the minimal inhibitory concentration (MIC) in the experiment with Escherichia coli [1] is under 0.25 mg/L; against Escherichia coli [2], 2 mg/L (≈ 5.57 µM); in the experiment on Escherichia coli [3] it was under 0.25 mg/L; in experiment [4], over 64 mg/L; with Staphylococcus aureus, over 64 mg/L; in the experiment with Klebsiella oxytoca, 1 mg/L (≈ 2.78 µM). The MIC was 8 mg/L (≈ 22.3 µM) against Micrococcus luteus, 4 mg/L (≈ 11.1 µM) against Bacillus subtilis, 2 mg/L (≈ 5.57 µM) against Pseudomonas aeruginosa and 1 mg/L (≈ 2.78 µM) against Enterobacter cloacae. The compound also came in with an MNEC in [5] of 1 µg/mL.
For the compound `CCn1c2cc(N3CCNCC3)c(F)cc2n2c(=O)[nH]c(=O)cc12`, the MIC was 16 mg/L (≈ 48.3 µM) against Escherichia coli [1]; over 64 mg/L against Escherichia coli [2]; 8 mg/L (≈ 24.1 µM) against Escherichia coli [3]; over 64 mg/L against Staphylococcus aureus; over 64 mg/L against Klebsiella oxytoca; over 64 mg/L with Micrococcus luteus. The MIC in the experiment on Bacillus subtilis was 64 mg/L (≈ 193 µM); with Pseudomonas aeruginosa, over 64 mg/L; with Enterobacter cloacae it was 64 mg/L (≈ 193 µM). For the same compound, the MNEC in experiment [5] was found to be 1 µg/mL.
Turning to `O=c1cc2n(C3CC3)c3cc(N4CCNCC4)c(F)cc3n2c(=O)[nH]1`, the MIC against Escherichia coli [1] is 2 mg/L (≈ 5.82 µM); in the experiment with Escherichia coli [2] it was 8 mg/L (≈ 23.3 µM); in the experiment with Escherichia coli [3], 0.5 mg/L (≈ 1.46 µM); against Staphylococcus aureus, over 32 mg/L; in the experiment with Klebsiella oxytoca, 16 mg/L (≈ 46.6 µM); in the experiment with Micrococcus luteus it was over 32 mg/L. Also, the figures for the MIC against Bacillus subtilis, against Pseudomonas aeruginosa and with Enterobacter cloacae were 8 mg/L (≈ 23.3 µM), 32 mg/L (≈ 93.2 µM) and 8 mg/L (≈ 23.3 µM), respectively. In [5], this compound yielded an MNEC of 0.2 µg/mL.
On to `CCn1c2cc(N3CCNCC3)c(F)cc2n2c(=O)n(O)c(=O)cc12`, for which the MIC in the experiment with Escherichia coli [1] was 8 mg/L (≈ 23 µM); against Escherichia coli [2], 32 mg/L (≈ 92.1 µM); against Escherichia coli [3] it was 8 mg/L (≈ 23 µM); in experiment [4], over 64 mg/L; against Staphylococcus aureus, over 64 mg/L; with Klebsiella oxytoca it was 16 mg/L (≈ 46.1 µM). The MIC in the experiment on Micrococcus luteus worked out at 32 mg/L (≈ 92.1 µM); against Bacillus subtilis it was 32 mg/L (≈ 92.1 µM); in the experiment on Pseudomonas aeruginosa it was 4 mg/L (≈ 11.5 µM); against Enterobacter cloacae, 8 mg/L (≈ 23 µM). In experiment [5], this compound came in with an MNEC of 1 µg/mL.
As to `Nn1c(=O)cc2n(C3CC3)c3cc(N4CCNCC4)c(F)cc3n2c1=O`, the MIC in the experiment on Escherichia coli [1] was 1 mg/L (≈ 2.79 µM); against Escherichia coli [2], 2 mg/L (≈ 5.58 µM); with Escherichia coli [3] it was 0.25 mg/L (≈ 0.698 µM); in [4], over 64 mg/L; against Staphylococcus aureus, 64 mg/L (≈ 179 µM); in the experiment on Klebsiella oxytoca, 4 mg/L (≈ 11.2 µM). For the same compound, the MIC is over 64 mg/L in the experiment on Micrococcus luteus, 4 mg/L (≈ 11.2 µM) in the experiment on Bacillus subtilis, 8 mg/L (≈ 22.3 µM) against Pseudomonas aeruginosa and 2 mg/L (≈ 5.58 µM) in the experiment on Enterobacter cloacae. The compound also yielded an MNEC in experiment [5] of 0.2 µg/mL.
As for `CN1CCN(c2cc3c(cc2F)n2c(=O)[nH]c(=O)cc2n3C2CC2)CC1`, the MIC is 2 mg/L (≈ 5.6 µM) in the experiment on Escherichia coli [1]; 2 mg/L (≈ 5.6 µM) with Escherichia coli [2]; 0.25 mg/L (≈ 0.7 µM) in the experiment on Escherichia coli [3]; over 32 mg/L in [4]; 16 mg/L (≈ 44.8 µM) in the experiment on Staphylococcus aureus; 8 mg/L (≈ 22.4 µM) in the experiment with Klebsiella oxytoca. The MIC was over 32 mg/L against Micrococcus luteus, 4 mg/L (≈ 11.2 µM) in the experiment with Bacillus subtilis, 32 mg/L (≈ 89.5 µM) in the experiment with Pseudomonas aeruginosa and 4 mg/L (≈ 11.2 µM) against Enterobacter cloacae. Moreover, in experiment [5], the MNEC amounted to 1 µg/mL.
For `CCn1c2cc(N3CCN(C)CC3)c(F)cc2n2c(=O)n(O)c(=O)cc12`, the MIC against Escherichia coli [1] was determined as 2 mg/L (≈ 5.53 µM); in the experiment with Escherichia coli [2], 4 mg/L (≈ 11.1 µM); in the experiment on Escherichia coli [3], 1 mg/L (≈ 2.77 µM); in experiment [4], 16 mg/L (≈ 44.3 µM); in the experiment with Staphylococcus aureus, 16 mg/L (≈ 44.3 µM); against Klebsiella oxytoca, 4 mg/L (≈ 11.1 µM). Moreover, the MIC in the experiment with Micrococcus luteus worked out at 16 mg/L (≈ 44.3 µM); against Bacillus subtilis, 8 mg/L (≈ 22.1 µM); with Pseudomonas aeruginosa, 2 mg/L (≈ 5.53 µM); against Enterobacter cloacae it was 2 mg/L (≈ 5.53 µM). In addition, in [5], the MNEC turned out to be 1 µg/mL.
Regarding `CCn1c2cc(N3CCNCC3)c(F)cc2c2c(N)ncnc21`, the MIC against Escherichia coli [1] was 64 mg/L (≈ 204 µM); against Escherichia coli [2], over 128 mg/L; with Escherichia coli [3], 16 mg/L (≈ 50.9 µM); in experiment [4], over 128 mg/L; with Staphylococcus aureus, over 128 mg/L; against Klebsiella oxytoca it was over 128 mg/L. For the same compound, the MIC against Pseudomonas aeruginosa and against Enterobacter cloacae was over 128 mg/L in each case. In experiment [5], this compound returned an MNEC of 5 µg/mL.
Consider `CCn1cc(C(=O)O)c(=O)c2cc(F)c(N3CCNCC3)cc21` [NORFLOXACIN], for which the MIC in the experiment with Escherichia coli [1] was 0.12 mg/L (≈ 0.376 µM); against Escherichia coli [2], 0.12 mg/L (≈ 0.376 µM); in the experiment with Escherichia coli [3] it was 0.12 mg/L (≈ 0.376 µM); in [4] it was over 64 mg/L; with Staphylococcus aureus, 4 mg/L (≈ 12.5 µM); against Klebsiella oxytoca, 0.25 mg/L (≈ 0.783 µM). The MIC was 32 mg/L (≈ 100 µM) in the experiment with Micrococcus luteus, 1 mg/L (≈ 3.13 µM) in the experiment on Bacillus subtilis, 1 mg/L (≈ 3.13 µM) in the experiment on Pseudomonas aeruginosa and 0.25 mg/L (≈ 0.783 µM) against Enterobacter cloacae.
Consider `CN1CCN(c2cc3c(cc2F)n2c(=O)n(O)c(=O)cc2n3C2CC2)CC1`, for which the MIC in the experiment with Escherichia coli [1] is under 0.03 mg/L; with Escherichia coli [2] it was 0.12 mg/L (≈ 0.321 µM); with Escherichia coli [3], under 0.03 mg/L; in experiment [4], 32 mg/L (≈ 85.7 µM); with Staphylococcus aureus, 4 mg/L (≈ 10.7 µM); against Klebsiella oxytoca, 0.25 mg/L (≈ 0.67 µM). Further, the MIC against Micrococcus luteus is 32 mg/L (≈ 85.7 µM); with Bacillus subtilis it was 2 mg/L (≈ 5.36 µM); against Pseudomonas aeruginosa it was 2 mg/L (≈ 5.36 µM); in the experiment with Enterobacter cloacae, 0.12 mg/L (≈ 0.321 µM). In [5], the MNEC came to 1 µg/mL.
In the case of `CNn1c(=O)cc2n(C3CC3)c3cc(N4CCNCC4)c(F)cc3n2c1=O`, the MIC against Escherichia coli [1] worked out at 1 mg/L (≈ 2.69 µM); in the experiment with Escherichia coli [2], 8 mg/L (≈ 21.5 µM); with Escherichia coli [3] it was 0.5 mg/L (≈ 1.34 µM); in experiment [4], 128 mg/L (≈ 344 µM); against Staphylococcus aureus it was 16 mg/L (≈ 43 µM); with Klebsiella oxytoca it was 8 mg/L (≈ 21.5 µM). Also, the MIC against Micrococcus luteus was 128 mg/L (≈ 344 µM); in the experiment on Bacillus subtilis it was 8 mg/L (≈ 21.5 µM); with Pseudomonas aeruginosa, 32 mg/L (≈ 85.9 µM); against Enterobacter cloacae, 4 mg/L (≈ 10.7 µM). Further, the MNEC in experiment [5] came to 0.1 µg/mL.
